Laboratory results from ChEMBL document CHEMBL4422685, “Design, synthesis and evaluation of a series of 5-methoxy-2,3-naphthalimide derivatives as AcrB inhibitors for the reversal of bacterial resistance” (Bioorg Med Chem Lett, 2019).

Columns and labels:
[1] = test system: Escherichia coli; assay: Toxicity against wild-type drug-resistant Escherichia coli […] at 128 ug/ml; format: organism-based; settings: in vivo
How it was run: (§1)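 MIC determination against wild-type resistant E. coli BW25113 and an isogenic acrB-deleted strain; highest concentration tested 128 mg/L.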

[2] = test system: Escherichia coli; assay: Toxicity against AcrB deficient Escherichia coli AcrB lacking at 128 ug/ml; format: organism-based; settings: in vivo; how it was run: as §1
[3] = molecular target: T1, Multidrug efflux pump subunit AcrB (Escherichia coli (strain K12)) (UniProt P31224); assay: Inhibition of AcrB in wild-type drug-resistant Escherichia coli […] assessed as potentiation of chloramphenicol-induced antimicrobial activity by measuring chloramphenicol MIC at 8 ug/ml by checkerboard titration method (Rvb =16 ug/ml)
T1 sequence (whole entry): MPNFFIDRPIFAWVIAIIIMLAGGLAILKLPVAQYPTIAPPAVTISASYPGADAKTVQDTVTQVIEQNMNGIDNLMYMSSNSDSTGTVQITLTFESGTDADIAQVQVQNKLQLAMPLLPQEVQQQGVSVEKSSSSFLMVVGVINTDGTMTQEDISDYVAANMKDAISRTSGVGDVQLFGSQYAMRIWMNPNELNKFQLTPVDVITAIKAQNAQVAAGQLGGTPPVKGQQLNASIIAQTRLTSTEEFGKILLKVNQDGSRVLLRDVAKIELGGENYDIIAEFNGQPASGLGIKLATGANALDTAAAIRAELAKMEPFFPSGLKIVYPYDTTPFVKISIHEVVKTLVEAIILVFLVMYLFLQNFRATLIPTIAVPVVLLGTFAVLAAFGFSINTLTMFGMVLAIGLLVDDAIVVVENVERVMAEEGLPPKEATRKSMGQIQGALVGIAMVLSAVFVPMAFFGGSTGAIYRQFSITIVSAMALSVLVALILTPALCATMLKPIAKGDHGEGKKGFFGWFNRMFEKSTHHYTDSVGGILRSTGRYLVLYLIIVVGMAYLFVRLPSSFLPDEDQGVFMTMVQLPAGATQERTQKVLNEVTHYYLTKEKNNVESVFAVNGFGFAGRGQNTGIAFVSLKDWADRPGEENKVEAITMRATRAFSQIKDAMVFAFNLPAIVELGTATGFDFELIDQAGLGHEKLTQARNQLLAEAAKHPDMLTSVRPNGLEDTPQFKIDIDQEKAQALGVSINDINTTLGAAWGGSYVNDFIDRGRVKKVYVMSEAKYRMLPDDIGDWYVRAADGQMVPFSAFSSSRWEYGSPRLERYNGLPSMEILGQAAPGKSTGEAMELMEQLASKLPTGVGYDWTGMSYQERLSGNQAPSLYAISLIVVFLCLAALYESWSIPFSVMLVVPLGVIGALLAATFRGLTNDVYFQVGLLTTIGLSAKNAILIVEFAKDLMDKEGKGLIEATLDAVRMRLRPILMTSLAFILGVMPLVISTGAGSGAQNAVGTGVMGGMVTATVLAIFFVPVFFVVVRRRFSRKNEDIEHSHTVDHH

[4] = molecular target: T1, Multidrug efflux pump subunit AcrB (Escherichia coli (strain K12)); assay: Inhibition of AcrB in wild-type drug-resistant Escherichia coli BW2113 assessed as potentiation of chloramphenicol-induced antimicrobial activity by measuring chloramphenicol MIC at 16 ug/ml by checkerboard titration method (Rvb =16 ug/ml)
[5] = molecular target: T1, Multidrug efflux pump subunit AcrB (Escherichia coli (strain K12)); assay: Inhibition of AcrB in wild-type drug-resistant Escherichia coli […] assessed as potentiation of chloramphenicol-induced antimicrobial activity by measuring chloramphenicol MIC at 32 ug/ml by checkerboard titration method (Rvb =16 ug/ml)
[6] = molecular target: T1, Multidrug efflux pump subunit AcrB (Escherichia coli (strain K12)); assay: Inhibition of AcrB in wild-type drug-resistant Escherichia coli […] assessed as potentiation of chloramphenicol-induced antimicrobial activity by measuring chloramphenicol MIC at 64 ug/ml by checkerboard titration method (Rvb =16 ug/ml)
[7] = molecular target: T1, Multidrug efflux pump subunit AcrB (Escherichia coli (strain K12)); assay: Inhibition of AcrB in wild-type drug-resistant Escherichia coli […] assessed as potentiation of erythromycin-induced antimicrobial activity by measuring erythromycin MIC at 8 ug/ml by checkerboard titration method (reference value: 64 ug/ml)
[8] = molecular target: T1, Multidrug efflux pump subunit AcrB (Escherichia coli (strain K12)); assay: Inhibition of AcrB in wild-type drug-resistant Escherichia coli […] assessed as potentiation of erythromycin-induced antimicrobial activity by measuring erythromycin MIC at 16 ug/ml by checkerboard titration method (reference value: 64 ug/ml)
[9] = molecular target: T1, Multidrug efflux pump subunit AcrB (Escherichia coli (strain K12)); assay: Inhibition of AcrB in wild-type drug-resistant Escherichia coli […] assessed as potentiation of erythromycin-induced antimicrobial activity by measuring erythromycin MIC at 32 ug/ml by checkerboard titration method (reference value: 64 ug/ml)
[10] = molecular target: T1, Multidrug efflux pump subunit AcrB (Escherichia coli (strain K12)); assay: Inhibition of AcrB in wild-type drug-resistant Escherichia coli […] assessed as potentiation of erythromycin-induced antimicrobial activity by measuring erythromycin MIC at 128 ug/ml by checkerboard titration method (reference value: 64 ug/ml)
[11] = molecular target: T1, Multidrug efflux pump subunit AcrB (Escherichia coli (strain K12)); assay: Inhibition of AcrB in wild-type drug-resistant Escherichia coli […] assessed as potentiation of tetraphenyl phosphonium chloride-induced antimicrobial activity by measuring tetraphenyl phosphonium chloride MIC at 8 ug/ml by checkerboard titration method (reference value: 1024 ug/ml)
[12] = molecular target: T1, Multidrug efflux pump subunit AcrB (Escherichia coli (strain K12)); assay: Inhibition of AcrB in wild-type drug-resistant Escherichia coli […] assessed as potentiation of tetraphenyl phosphonium chloride-induced antimicrobial activity by measuring tetraphenyl phosphonium chloride MIC at 16 ug/ml by checkerboard titration method (reference value: 1024 ug/ml)
[13] = molecular target: T1, Multidrug efflux pump subunit AcrB (Escherichia coli (strain K12)); assay: Inhibition of AcrB in wild-type drug-resistant Escherichia coli […] assessed as potentiation of tetraphenyl phosphonium chloride-induced antimicrobial activity by measuring tetraphenyl phosphonium chloride MIC at 32 ug/ml by checkerboard titration method (reference value: 1024 ug/ml)
[14] = molecular target: T1, Multidrug efflux pump subunit AcrB (Escherichia coli (strain K12)); assay: Inhibition of AcrB in wild-type drug-resistant Escherichia coli […] assessed as potentiation of tetraphenyl phosphonium chloride-induced antimicrobial activity by measuring tetraphenyl phosphonium chloride MIC at 128 ug/ml by checkerboard titration method (reference value: 1024 ug/ml)
[15] = molecular target: T1, Multidrug efflux pump subunit AcrB (Escherichia coli (strain K12)); assay: Inhibition of AcrB in wild-type drug-resistant Escherichia coli […] assessed as potentiation of levofloxacin-induced antimicrobial activity by measuring levofloxacin MIC at 8 ug/ml by checkerboard titration method (reference value: 0.063 ug/ml)
[16] = molecular target: T1, Multidrug efflux pump subunit AcrB (Escherichia coli (strain K12)); assay: Inhibition of AcrB in wild-type drug-resistant Escherichia coli […] assessed as potentiation of levofloxacin-induced antimicrobial activity by measuring levofloxacin MIC at 16 ug/ml by checkerboard titration method (reference value: 0.063 ug/ml)
[17] = molecular target: T1, Multidrug efflux pump subunit AcrB (Escherichia coli (strain K12)); assay: Inhibition of AcrB in wild-type drug-resistant Escherichia coli […] assessed as potentiation of levofloxacin-induced antimicrobial activity by measuring levofloxacin MIC at 64 ug/ml by checkerboard titration method (reference value: 0.063 ug/ml)
[18] = test system: Escherichia coli; assay: Disruption of Escherichia coli inner membrane integrity at 128 ug/ml after 10 mins by DiOC2(3) probe based fluorescence assay; format: ADME, organism-based; settings: in vivo
How it was run: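 Bacterial suspensions pre-exposed to compound for 10 min, then DiOC2(3) added and fluorescence followed to plateau. Cells re-energized with 0.5% glucose; membrane potential (inside negative) read as fluorescence rise to plateau, then collapsed with the proton ionophore CCCP. Untreated cells run alongside.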

CCCCCCN1C(=O)c2cc3cccc(OC)c3cc2C1=O
Activity [1]: Non-Toxic | Activity [2]: Non-Toxic | MIC [3]: 16 mg/L | MIC [4]: 16 mg/L | MIC [5]: 16 mg/L | MIC [6]: 8 mg/L | MIC [7]: 64 mg/L | MIC [8]: 32 mg/L | MIC [9]: 32 mg/L | MIC [10]: 8 mg/L | MIC [11]: 1020 mg/L | MIC [12]: 1020 mg/L | MIC [13]: 512 mg/L | MIC [14]: 128 mg/L | MIC [15]: 0.063 mg/L | MIC [16]: 0.063 mg/L | MIC [17]: 0.063 mg/L | Activity [18]: Non-Toxic

COc1ccc(CN2C(=O)c3cc4cccc(OC)c4cc3C2=O)cc1
Activity [1]: Non-Toxic | Activity [2]: Non-Toxic | MIC [3]: 16 mg/L | MIC [4]: 16 mg/L | MIC [5]: 16 mg/L | MIC [6]: 16 mg/L | MIC [7]: 64 mg/L | MIC [8]: 32 mg/L | MIC [9]: 32 mg/L | MIC [10]: 32 mg/L | MIC [11]: 1020 mg/L | MIC [12]: 1020 mg/L | MIC [13]: 1020 mg/L | MIC [14]: 1020 mg/L | MIC [15]: 0.063 mg/L | MIC [16]: 0.063 mg/L | MIC [17]: 0.063 mg/L

CCCCCN1C(=O)c2cc3cccc(OC)c3cc2C1=O
Activity [1]: Non-Toxic | Activity [2]: Non-Toxic | MIC [3]: 16 mg/L | MIC [4]: 16 mg/L | MIC [5]: 8 mg/L | MIC [6]: 8 mg/L | MIC [7]: 64 mg/L | MIC [8]: 64 mg/L | MIC [9]: 32 mg/L | MIC [10]: 8 mg/L | MIC [11]: 1020 mg/L | MIC [12]: 1020 mg/L | MIC [13]: 1020 mg/L | MIC [14]: 512 mg/L | MIC [15]: 0.063 mg/L | MIC [16]: 0.063 mg/L | MIC [17]: 0.0313 mg/L | Activity [18]: Non-Toxic

COc1ccccc1CN1C(=O)c2cc3cccc(OC)c3cc2C1=O
Activity [1]: Non-Toxic | Activity [2]: Non-Toxic | MIC [3]: 16 mg/L | MIC [4]: 16 mg/L | MIC [5]: 16 mg/L | MIC [6]: 16 mg/L | MIC [7]: 64 mg/L | MIC [8]: 64 mg/L | MIC [9]: 64 mg/L | MIC [10]: 64 mg/L | MIC [11]: 1020 mg/L | MIC [12]: 1020 mg/L | MIC [13]: 1020 mg/L | MIC [14]: 512 mg/L | MIC [15]: 0.016 mg/L | MIC [16]: 0.0039 mg/L | MIC [17]: 0.0019 mg/L | Activity [18]: Non-Toxic

COc1cccc2cc3c(cc12)C(=O)N(C1CCCC1)C3=O
Activity [1]: Non-Toxic | Activity [2]: Non-Toxic | MIC [3]: 16 mg/L | MIC [4]: 16 mg/L | MIC [5]: 16 mg/L | MIC [6]: 16 mg/L | MIC [7]: 64 mg/L | MIC [8]: 64 mg/L | MIC [9]: 32 mg/L | MIC [10]: 8 mg/L | MIC [11]: 1020 mg/L | MIC [12]: 1020 mg/L | MIC [13]: 1020 mg/L | MIC [14]: 1020 mg/L | MIC [15]: 0.063 mg/L | MIC [16]: 0.063 mg/L | MIC [17]: 0.063 mg/L | Activity [18]: Non-Toxic
